CHOP inhibitor: inhibitors of CHOP promoter induction, primary screen, cell-based, unfolded protein response, luciferase reporter. CHO-K1 CHOP-promoter luciferase, tunicamycin-induced, 15-18 h. inhibition, % at 10 µM. hit rate 3.8% among 220,000. AID 2732, 2010;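 active = compounds that reduced the stress-induced luciferase reporter signal by more than about 70% of percent inhibition, limit read from the data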
UPR XBP1 act: activators of adaptive XBP1 UPR arm, primary screen, cell-based, CHO-XBP1 luciferase reporter, luminescence, uHTS; IRE1-XBP1 UPR activation; percent of tunicamycin response, DMSO as zero; activation, % at 20 µM; hit rate 0.33% among 330,000; AID 463104, 2010;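 active = versus positive control, 20 µM dose yields 30% or more activation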
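Material: CHO-XBP1 cells stably carrying IRE1-XBP1-driven luciferase reporter | Medium: F12 with 10% serum | Compound dosing: 20 µM single concentration, DMSO 1% | Incubation: Overnight seeding at 37 °C, 6 h compound treatment at 37 °C | Detection: Steady-Glo luminescence read | Read-out basis: % activation of reporter signal versus tunicamycin and DMSO controls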
Bfl-1 A1 inh: caspase 3/7 activation in MEF A1-2A-BIM cells, primary screen, A1 inhibitor project, cell-based, luminescence, HTS; Caspase-Glo 3/7 luminescence, 3 h; percent of clofoctol response, vehicle zero; caspase activation, % (test concentration not listed); hit rate 0.066% among 330,000; AID 2462, 2010;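 active = over half of replicate activation scores above 10%, or exactly half above 10 with the replicate mean above 10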
UPR CHOP act: activators of apoptotic CHOP UPR arm, primary screen, cell-based, CHO-CHOP luciferase reporter, luminescence, uHTS; activation, % at 10 µM; UPR activation; percent of tunicamycin response over DMSO baseline; hit rate 0.34% among 330,000;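 active = at 10 µM dose, activation of 40% or more, normalized to positive control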
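Test system: CHO-CHOP cells, stable luciferase reporter of PERK-eIF2a-CHOP signalling | Quantity: 500 CHO-CHOP cells per well | Buffer or medium: F12 plus 10% serum | Compound dosing: 10 µM single point, 0.5% DMSO | Schedule: 6 h compound treatment, 37 °C | Signal: Luciferase luminescence | Control set: Tunicamycin high control, DMSO low control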
Of the large screens only hits and unclear results are named; the others gave an inactive call. Shown is part of a subset that was picked to be rich in hits.

COC(=O)C1=C(C)N(c2ccc(OC)cc2)C(=O)/C1=C\c1cccs1	none
CC(=O)c1c(C)oc2c1C(=O)c1ccccc1C2=O	CHOP inhibitor 73 (no result: UPR XBP1 act, UPR CHOP act)
COc1ccccc1C(=O)NC(=O)COC(=O)CCOc1cc(C)ccc1C	none (no result: CHOP inhibitor)
c1ccc(-c2cc3ccccc3nc2N2CCCC2)cc1	none
CCOC(=O)Cc1csc(NC(=O)CSC2=NCCS2)n1	none (no result: CHOP inhibitor)
C=CCOc1nc2c(c(=O)n(C)c(=O)n2C)n1Cc1ccc(Cl)cc1	CHOP inhibitor 82
Cc1sc2ncnc(SCc3ccco3)c2c1C	CHOP inhibitor 71
CCOc1ccccc1NC(=O)C(NC(=O)C1CCC(C)CC1)C(C)C (stereo not drawn)	CHOP inhibitor 73
CC(C/C=N/NC(=O)COc1cc(Cl)ccc1Cl)c1ccccc1 (stereo not drawn)	CHOP inhibitor 79
CCOC(=O)c1ccc(NC(=O)CCNC(=O)c2ccc([N+](=O)[O-])cc2)cc1	none
N#CC1=C(SCC(=O)NC23CC4CC(CC(C4)C2)C3)NC(=O)C(C#N)C12CCCCC2 (stereo not drawn)	CHOP inhibitor 85
CC(C)(C)c1ccc(S(=O)(=O)Nc2ccc(Cc3ccncc3)cc2)cc1	CHOP inhibitor 79
COC(=O)c1ccc(N=NNc2cccc(Br)c2)cc1	CHOP inhibitor 91 (no result: UPR XBP1 act, UPR CHOP act)
CC(C)Nc1nc(Oc2cccc(Cl)c2Cl)cc(C(F)(F)F)n1	CHOP inhibitor 75
COc1cc(Cl)c(C)cc1NC(=O)CSc1ccc(C)cc1	CHOP inhibitor 74
COc1ccc(C(=O)OCC2CC(c3ccccc3)N(C)O2)cc1 (stereo not drawn)	CHOP inhibitor 80
CNC(=S)Nc1cc(C(F)(F)F)ccc1Cl	none
O=C(Cc1cn(Cc2cccc(Cl)c2)c2ccccc12)N1CCCCCC1	CHOP inhibitor 76
O=c1cc(-c2ccccc2Cl)oc2cccc(O)c12	none
Cc1cc(-c2sccc2Br)nc(-n2cccc2)n1	none (no result: UPR XBP1 act, Bfl-1 A1 inh, UPR CHOP act)
Cc1ccc(N(CN2CCCC2=O)C(=O)c2ccc(C)c(C)c2)cc1	none
COc1ccc(CNC(=O)c2nc(S(=O)(=O)Cc3ccccc3)ncc2Cl)cc1	UPR CHOP act 164 (no result: CHOP inhibitor)
N=c1ccn(Cc2ccc(Cl)c(Cl)c2)cc1	none (no result: CHOP inhibitor)
COc1ccc(NC(=O)CN(c2ccc(C(C)C)cc2)S(=O)(=O)c2c(C)noc2C)cc1OC	CHOP inhibitor 71
Cc1cccc(Oc2cc([N+](=O)[O-])cc3c2C(=O)Nc2ccccc2O3)c1	CHOP inhibitor 92
c1ccc(CCNc2ncnc3c2nnn3Cc2ccccc2)cc1	CHOP inhibitor 89
O=C(C1=C[C@@H](c2ccc(C(F)(F)F)cc2)C[C@@H](OCCCCO)O1)N1CCCCCCC1	none (no result: CHOP inhibitor)
CC1CCc2c(sc(NC(=O)COC(=O)c3ccc(NC(=O)CC#N)cc3)c2C#N)C1 (stereo not drawn)	none (no result: CHOP inhibitor)
Cc1cc(=O)n2nc(-c3ccc(C(F)(F)F)cc3)sc2n1	CHOP inhibitor 75
COc1cc(C(=O)NC2CCCCC2)ccc1OC1CCN(C(C)=O)CC1	none (no result: CHOP inhibitor)
CC(=O)N1CCN(C(=O)c2cccc(S(=O)(=O)N3CCN(c4ccccc4)CC3)c2)CC1	none (no result: CHOP inhibitor)
CC(=O)c1c(C)[nH]c(C(=O)OCC(=O)Nc2sc3c(c2C#N)CCC(C)C3)c1C (stereo not drawn)	CHOP inhibitor 94
O=C(CS(=O)(=O)c1cn(CC(=O)N2CCCC2)c2ccccc12)Nc1ccccc1	none (no result: CHOP inhibitor)
Cc1ccc(CSCC(=O)N/N=C/c2sccc2C)cc1	CHOP inhibitor 95
CCOc1ccc(-c2n[nH]c(C)c2-c2ccccc2OC)c(O)c1	CHOP inhibitor 87
COc1ccc(OC)c(NC(=O)CSc2nc3n[nH]c(C)c3c(=N)n2-c2cccc(Cl)c2C)c1	none (no result: CHOP inhibitor)
CC(C)CC(=O)N=C1SC2CS(=O)(=O)CC2N1Cc1ccccc1 (stereo not drawn)	none
O=[N+]([O-])c1ccc(COc2ccc(-c3[nH]ncc3-c3ccc(Cl)cc3)c(O)c2)cc1	CHOP inhibitor 82
COc1ccc2nc(C)cc(SCC(=O)N/N=C/c3ccco3)c2c1	none (no result: CHOP inhibitor)
Cc1cc(Cl)ccc1Oc1nc(-c2ccccc2)ncc1S(C)(=O)=O	CHOP inhibitor 79
COc1ccccc1N(CC(=O)NC(C)(C)C)C(=O)c1ccc(Cl)nc1	none
O=C(Nc1cc(C(F)(F)F)ccc1N1CCOCC1)c1ccccc1F	none
COc1ccc(CC(=O)Nc2nc(C(C)(C)C)cs2)cc1	none (no result: CHOP inhibitor)
c1ccc2c(c1)OCC(CNc1ncnc3sccc13)O2 (stereo not drawn)	CHOP inhibitor 79 (no result: UPR XBP1 act, UPR CHOP act)
COc1ccc(OCCN(C)Cc2ccccc2)cc1	none
C=CCN1C(=O)/C(=C2/Sc3ccc(OC)cc3N2C)SC1=Nc1ccccc1	CHOP inhibitor 74
Clc1ccsc1-c1ccc2ccccc2n1	CHOP inhibitor 90
Cn1c(SCC(=O)c2ccc3c(c2)NC(=O)CO3)nc2ccccc21	CHOP inhibitor 85.8
O=C(CCCCl)NC(=S)Nc1cc(C(F)(F)F)ccc1N1CCOCC1	CHOP inhibitor 81
COc1cc(-n2ccnc2SC)c(Cl)cc1Cl	none
O=C(Nc1ccc2nc(-c3cccs3)c(-c3cccs3)nc2c1)NC1CC1	CHOP inhibitor 92
Cc1ccc(C(=O)CC(=O)c2cccc(F)c2)c(O)c1	CHOP inhibitor 89
CC(NC(N)=O)C(=O)OCC(=O)c1ccc(-c2ccccc2)cc1 (stereo not drawn)	none
O=S(=O)(NC1CC1)c1ccc(S(=O)(=O)N2CCCc3ccccc32)cc1	CHOP inhibitor 73
CCOc1ccccc1N1CCN(C2=C(NS(=O)(=O)c3cccs3)C(=O)c3ccccc3C2=O)CC1	CHOP inhibitor 71
O=C(CNc1ccc(F)cc1)N/N=C1\CCCc2ccccc21	CHOP inhibitor 71
Cc1ccc(-n2c(COc3c(C)cccc3C)nnc2SCC(=O)Nc2nccs2)cc1	none
Cc1ccc(S(=O)(=O)c2c(N)n(CCCN(C)C)c3nc4ccccc4nc23)cc1	none
CCOc1ccc(Oc2cc(NC(=O)c3ccco3)cc([N+](=O)[O-])c2)cc1	CHOP inhibitor 87 (no result: UPR XBP1 act, UPR CHOP act)
CC(C)n1nccc1N(Cc1ccc(Br)cc1)S(=O)(=O)c1ccccc1	none (no result: CHOP inhibitor)
CCn1cc(Br)c(-c2nc3ccccc3c(=O)n2N)n1	CHOP inhibitor 90, Bfl-1 A1 inh inconclusive
N/C(=N\OC(=O)c1ccccc1Cl)c1cccnc1	none

Bioassay records from PubChem.
